This note sets out measurements from ChEMBL document CHEMBL2331355, “Synthesis, structure activity relationship and mode of action of 3-substitutedphenyl-1-(2,2,8,8-tetramethyl-3,4,9,10-tetrahydro-2H,8H-pyrano[2,3-f]chromen-6-yl)-propenones as novel anticancer agents in human leukaemia HL-60 cells” (Eur J Med Chem, 2013).

What all share (assay type): functional
In experiment [1] the test system is HL-60. Briefly: Cell cycle arrest in human HL60 cells assessed as S phase cells at 4 uM after 6 hrs by PI staining-based flow cytometric analysis (reference value: 49%). For orientation: A flow cytometer gives signals particle by particle.
The subject of experiment [2] is HL-60. Briefly: Induction of mitochondrial membrane potential loss in human HL60 cells at 4 uM after 6 hrs by rhodamine-123 staining method (reference value: 7%).
Experiment [3] concerns HL-60. Kind of experiment: Cell cycle arrest in human HL60 cells assessed as accumulation of G0/G1 phase cells at 4 uM after 6 hrs by PI staining-based flow cytometric analysis (reference value: 48%).
Experiment [4] relates to HL-60. Briefly: Cell cycle arrest in human HL60 cells assessed as G2/M phase cells at 4 uM after 6 hrs by PI staining-based flow cytometric analysis (reference value: 3%).
For experiment [5], the system named is HL-60. Kind of experiment: Induction of apoptosis in human HL60 cells at 4 uM after 6 hrs by PI-staining based flow cytometric analysis (reference value: 0.7 %).
The subject of another experiment is MCF7. Kind of experiment: Growth inhibition of human MCF7 cells at 2 uM after 48 hrs by MTT assay. The conditions noted are these: MCF7, 48 h, read-out: GI. In general terms: Tetrazolium assays rely on reduction of a dye to a coloured formazan, in cell work by metabolically active cells.
For a further experiment, the system named is PC-3. Kind of experiment: Growth inhibition of human PC3 cells at 10 uM after 48 hrs by MTT assay. The conditions noted are these: PC-3, 48 h, read-out: GI. The method in brief:
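MTT assay. Suspension or adherent cells were exposed to compound for 48 h. OD was read at 570 nm (reference 620 nm), with untreated control OD set as 100% viability. Results are percent growth inhibition, mean ± SD of three independent experiments.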

Structures can show the parent of a compound that is named as a salt.

Consider `CC[C@@]1(O)C(=O)OCc2c1cc1n(c2=O)Cc2cc3ccccc3nc2-1` [CAMPTOTHECIN], for which the Activity in the experiment with HL-60 [1] was 6%; in the experiment on HL-60 [2] it was 51%; in the experiment on HL-60 [3], 88%; with HL-60 [4], 6%; in the experiment on HL-60 [5], 69%.
For `COc1cccc2c1C(=O)c1c(O)c3c(c(O)c1C2=O)C[C@@](O)(C(=O)CO)C[C@@H]3O[C@H]1C[C@H](N)[C@H](O)[C@H](C)O1` [DOXORUBICIN HYDROCHLORIDE], the inhibition of growth at 2 µM in the experiment with MCF7 turned out to be 90%.
On to `CO[C@@]12[C@H](COC(N)=O)C3=C(C(=O)C(C)=C(N)C3=O)N1C[C@@H]1N[C@@H]12` [MITOMYCIN], for which, in the experiment on PC-3, the inhibition of growth at 10 µM stood at 68%.
